# CRFR2-BP antag – CRF-BP/CRF-R2 complex antagonism | AID 588475 | actives 0.59% (n = 350,000) | inhibition, % at 11.8 µM | HEK293 CRF-R2/CRF-BP, CRF-induced calcium fluorescence;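 active = inhibition of the ligand-induced calcium signal above about 50% at the single tested concentration, limit read from the data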
# PKA-R1A activ – activates the PKA-R1A holoenzyme complex; P00514+P68181; PKA-R1A dissociation, Cy5-IP20 fluorescence polarization; scaled: DMSO 0%, 113 µM cGMP 100%; activation, % at 11.4 µM; actives 0.083% (n = 340,000);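 active = percent activation above the mean of all tested compounds plus 3 SD, cut at about 19% in these data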;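 also: higher means more PKAc released from R1A so a rise in polarization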
# SIRT5 inh – sirtuin-5 (human) deacylase inhibition; Q9NXA8; Purified SirT5, succinyl-peptide AMC, trypsin-coupled fluorescence; inhibition, % at 15 µM; actives 1.1% (n = 330,000); AID 652115; in the data active = inhibition above about 15%
# PKA-R2B activ – activators of human PKA-R2B complex. P22694+P31323. PKA-R2B holoenzyme dissociation, Cy5-IP20 fluorescence polarization; R2B truncated from residue 108, S112A mutant; 0% DMSO only, 100% 113 µM cGMP. activation, % at 11.4 µM. actives 0.079% (n = 340,000);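 active = activation above a cutoff set at the mean over all compounds plus 3 SD, cut at about 18% in these data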;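 also: higher means more holoenzyme dissociation and a rise in polarization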
# Target sequence (P31323 whole entry, looked up, other chains not shown, the tested form may be a part): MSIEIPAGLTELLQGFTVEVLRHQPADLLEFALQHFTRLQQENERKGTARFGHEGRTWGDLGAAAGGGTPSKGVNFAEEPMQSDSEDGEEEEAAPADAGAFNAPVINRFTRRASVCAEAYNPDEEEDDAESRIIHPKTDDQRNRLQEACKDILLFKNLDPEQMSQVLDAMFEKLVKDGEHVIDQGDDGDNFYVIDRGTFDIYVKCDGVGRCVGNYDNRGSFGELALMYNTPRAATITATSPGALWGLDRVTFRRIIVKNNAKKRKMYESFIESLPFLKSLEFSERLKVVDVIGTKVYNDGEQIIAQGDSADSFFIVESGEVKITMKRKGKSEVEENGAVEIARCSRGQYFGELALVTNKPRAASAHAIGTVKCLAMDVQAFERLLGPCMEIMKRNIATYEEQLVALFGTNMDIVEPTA
# S100A4 MyoIIA – inhibitors of human S100A4 binding to myosin IIA peptide | S100A4/TAMRA-MyoIIA peptide fluorescence polarization | P26447 | actives 0.14% (n = 360,000) | inhibition, % at 10.7 µM;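 active = mean inhibition of at least 70% across replicates, with every replicate also reaching that level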
# Target sequence (P26447 whole entry, looked up): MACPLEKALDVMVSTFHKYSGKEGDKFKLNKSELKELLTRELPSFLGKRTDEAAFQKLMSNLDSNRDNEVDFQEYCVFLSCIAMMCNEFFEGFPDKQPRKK
#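 Material: S100A4 monomer protein | Medium: HEPES pH 7.2 with CaCl2, KCl, NaCl, DTT, Triton | Reagent: Labelled myosin peptide probe, 5 nM | Doses: One dose per compound | Times: 5 min incubation before reading | Benchmarks: Neutral control DMSO, positive control TFP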
# * hit, by the source's call; ? = inconclusive; . = not tested or not shown. Rows were chosen to be rich in hits. Some 1.5% of all compounds tested hit in one or more screens of this group.
SMILES,CRFR2-BP antag,PKA-R1A activ,SIRT5 inh,PKA-R2B activ,S100A4 MyoIIA
O=C(c1ccc2c(c1)OCO2)N1CC(=O)N2[C@H](CO)[C@H](c3ccc(C#Cc4ccccc4)cc3)[C@@H]2C1,.,.,7,.,-9
Cc1noc(C)c1S(=O)(=O)Nc1ccc2c(c1)C(=O)N([C@@H](C)CO)C[C@H](C)[C@H](CN(C)Cc1ccccc1)OCCCC[C@@H](C)O2,.,.,2,.,0
O=C(Nc1ccc(Cl)cc1Cl)c1cc2ccccc2o1,2,6,-1,-8,-1
Cc1cc(C)n(-c2nnc(C)n2/N=C/c2ccc(O)cc2)n1,-20,4,18*,-15,5
Cc1ccccc1S(=O)(=O)N(C)C[C@H]1OCc2ccccc2-c2c(n(C)c3ccccc23)C(=O)N([C@H](C)CO)C[C@@H]1C,.,.,8,.,-5
CCOC(=O)C1CCN(c2ncnc3c2nnn3Cc2ccccc2Cl)CC1,59*,5,-3,-3,2
CC(C)N(Cc1ccccc1)C(=O)CSc1nccn1C,-6,-5,-4,1,3
CC(C)NC(=O)Nc1ccc2c(c1)C(=O)N([C@H](C)CO)C[C@@H](C)[C@H](CN(C)S(=O)(=O)c1cn(C)cn1)O2,.,.,5,.,-3
COc1ccc(S(=O)(=O)N(C)C[C@H]2Oc3cc(C#CC4CCCC4)ccc3S(=O)(=O)N([C@@H](C)CO)C[C@H]2C)cc1,.,.,4,.,4
C[C@@H]1CCCCO[C@H](CN(C)Cc2ccc(C(F)(F)F)cc2)[C@@H](C)CN([C@H](C)CO)C(=O)c2cc(NC(=O)CCCCCC(=O)Nc3ccccc3N)ccc2O1,.,.,9,.,-1
O=C(C[C@@H]1CC[C@@H](NC(=O)c2ccccc2)[C@H](CO)O1)NCCc1ccncc1,.,.,-1,.,?
CC1(C(=O)NS(=O)(=O)c2ccccc2Cl)CCN1C(=O)Cc1cccc2ccccc12 (stereo not drawn),.,.,30*,.,2
CN1C[C@H]2[C@@H](c3ccccc31)[C@H](CO)N2S(=O)(=O)c1ccccc1,.,.,7,.,7
COc1ccc(-c2[nH]ncc2CN(CCO)CC23CC4CC(CC(C4)C2)C3)c(OC)c1,-14,-12,24*,-3,-8
CCOC(=O)c1sc2nc(OCCN3CCOCC3)cc(C)c2c1N,.,.,17*,.,-6
CC(C)C#Cc1cnc2c(c1)C(=O)N([C@@H](C)CO)C[C@H](C)[C@@H](CN(C)C(=O)Nc1ccc(F)cc1)O2,.,.,3,.,-3
COc1ccc(-c2cn(CC[C@@H]3CC[C@H](NC(=O)Nc4ccc(F)cc4)[C@@H](CO)O3)nn2)cc1,.,.,0,.,-3
COc1cc(/C=C/C(=O)OCC(=O)Nc2sc3c(c2C#N)CCC(C)C3)ccc1OCC#N (stereo not drawn),-25,-6,15*,-1,6
CN(C)C(=O)C[C@H]1C[C@@H]2c3cc(NC(=O)Nc4ccccc4F)ccc3O[C@@H]2[C@H](CO)O1,.,.,0,.,-14
CNC(=O)C1CC(=O)N(c2ccc(OCC(=O)NCc3ccccc3)cc2)C1 (stereo not drawn),-15,6,25*,-3,7
CCn1cc(C(=O)OC)c(=O)c2cc(S(=O)(=O)N(C)C3CCCCC3)ccc21,-18,-9,27*,-1,-6
C[C@H]1CN([C@@H](C)CO)S(=O)(=O)c2ccc(-c3cncnc3)cc2O[C@H]1CN(C)Cc1ccc(Oc2ccccc2)cc1,.,.,27*,.,-4
C[C@@H]1CN([C@@H](C)CO)C(=O)c2cc(NS(C)(=O)=O)ccc2O[C@@H](C)CCCCO[C@H]1CN(C)C(=O)CCCN(C)C,.,.,1,.,1
O=C(c1ccc2c(c1)OCO2)N1CC(=O)N2[C@@H](CO)[C@H](c3ccc(C#Cc4ccccc4)cc3)[C@@H]2C1,.,.,0,.,114*
C[C@H]1CCCCO[C@H](CN(C)Cc2ccc(C(F)(F)F)cc2)[C@@H](C)CN([C@@H](C)CO)C(=O)c2cc(NS(=O)(=O)c3ccc(F)cc3)ccc2O1,.,.,23*,.,-4
SMILES,CRFR2-BP antag,PKA-R1A activ,SIRT5 inh,PKA-R2B activ,S100A4 MyoIIA
CC1CCCC(C)N1C(=O)COC(=O)c1cccs1 (stereo not drawn),62*,-11,-4,-15,-2
CCN(C(=S)Nc1ccc(C(C)=O)cc1)C1CCCCC1,-12,-16,21*,-2,1
CCS(=O)(=O)C1=NN2C(=N)/C(=C\c3ccc(OS(=O)(=O)c4ccccc4)cc3)C(=O)N=C2S1,-4,-9,.,1,.
CCN(CC)c1ccc(N=C2C=CC(=O)C=C2NC(C)=O)cc1,-23,.,.,.,127*
C[C@@H]1CN([C@H](C)CO)C(=O)c2cc(NC(=O)NC3CCCCC3)ccc2O[C@@H](C)CCCCO[C@H]1CN(C)S(=O)(=O)c1ccc(Cl)cc1,.,.,15*,.,-15
O=C(Cc1ccncc1)NCC[C@@H]1CC[C@@H](NC(=O)C2CCOCC2)[C@@H](CO)O1,.,.,-3,.,102*
C[C@@H]1CN([C@@H](C)CO)C(=O)c2cc(NS(=O)(=O)c3ccc(Cl)cc3)ccc2O[C@H]1CN(C)Cc1ccc(Oc2ccccc2)cc1,.,.,17*,.,-1
O=C(Cn1c(=O)oc2ccccc21)Nc1cccc(Cl)c1,-1,-6,28*,3,0
C[C@@H](NC(=O)N(C)C[C@@H]1OCc2ccccc2-c2c(n(C)c3ccccc23)C(=O)N([C@@H](C)CO)C[C@@H]1C)c1ccccc1,.,.,-4,.,9
O=S(=O)(c1ccc(F)cc1)N1CCCCN2[C@H](C1)[C@H](c1ccc(-c3ccccc3F)cc1)[C@@H]2CO,.,.,17*,.,-6
C[C@@H]1CN([C@H](C)CO)C(=O)c2c(c3ccccc3n2C)-c2ccccc2CO[C@@H]1CN(C)Cc1ccc2c(c1)OCCN2C,.,.,16*,.,6
C[C@H]1CN([C@@H](C)CO)C(=O)c2cccc(NC(=O)Nc3ccc(C(F)(F)F)cc3)c2O[C@H]1CN(C)Cc1ccc2c(c1)OCO2,.,.,10,.,-3
C[C@H]1CCCCO[C@@H](CN(C)C(=O)c2ccncc2)[C@@H](C)CN([C@@H](C)CO)C(=O)c2cc(NS(=O)(=O)c3ccc(Cl)cc3)ccc2O1,.,.,2,.,6
CC(=O)N1Cc2cc(C(=O)NCC(F)(F)F)nc(-c3cccc(-c4cncnc4)c3)c2[C@H]1CCO,.,.,2,.,-6
C[C@H]1CN([C@@H](C)CO)C(=O)c2cc(NS(=O)(=O)c3ccc(Cl)cc3)ccc2O[C@H]1CN(C)Cc1ccc(Cl)c(Cl)c1,.,.,23*,.,7
CCOC(=O)c1sc(NC(=O)CSc2nccn2C)nc1C,-5,0,16*,-9,0
O=C1NC(Cc2ccc(O)cc2)c2nc3ccc(F)cc3c(=O)n2-c2ncccc21 (stereo not drawn),-6,5,22*,1,0
COc1ccc(-c2cnc3c(c2)C(=O)N([C@H](C)CO)C[C@@H](C)[C@@H](CN(C)C(=O)Cc2ccccn2)O3)cc1,.,.,-1,.,-2
CN(C)CCNC(=O)C(=O)c1c(-c2ccccc2)cc2ccccn12,65*,-3,-4,-7,5
Cc1cccc(-c2ccc([C@@H]3[C@H](CO)N4C(=O)CN(C(=O)c5cccnc5)C[C@@H]34)cc2)c1,.,.,-4,.,15
C[C@@H]1CC=C[C@@H]2[C@H]1C(=O)N(Cc1ccccc1)[C@H]2c1cccc(Br)c1,72*,-8,-2,-1,-1

# High-throughput results as filed in PubChem BioAssay.
